From publication PMC9052575 (RSC Advances, 2020)
Read-outs that look alike come from different tables or passages of the source.

Columns and labels:
MCF-7 cells = test: MTT anti-proliferative assay, MCF-7; assay type: cell-based, human; conditions: for IC50: read-out: IC50 against MCF-7 cells
MDA-MB-231 cells = test: MTT anti-proliferative assay, MDA-MB-231; assay type: cell-based, human; conditions: read-out: IC50 against MDA-MB-231 cells
HEK-293 cells = test: MTT toxicity assay, normal/non-tumor HEK-293 cells; assay type: cell-based; conditions: Homo sapiens, HEK293, read-out: IC50 against HEK-293 cells
Procedure, shortened: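 HEK-293 cells seeded at 5000 cells/well in triplicate. After 24 h, exposed for 24 h at 37 °C and 5% CO2 to test compound at 1–100 μM, diluted in complete DMEM. MTT (5 mg mL−1 stock in PBS) added for 2 h, then 10% SDS/10 mM HCl for 16 h at 37 °C. OD read at 570 nm.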

[1] = MTT assay, 24 hours treatment, 1-100 μM

IC50 (MCF-7 cells; Homo sapiens, MCF7, 24 h) | IC50 (MDA-MB-231 cells; Homo sapiens, MDA-MB-231, 24 h) | IC50 (MCF-7 cells; [1]) | IC50 (MDA-MB-231 cells; [1]) | Compound | IC50 (HEK-293 cells) | IC50 against MCF-7 cells (MCF-7 cells; [1])
> 100 µM | > 100 µM | – | – | CC(=O)N1N=C(c2ccc(OCc3cn(CCN4C(=O)c5cccc6cccc(c56)C4=O)nn3)cc2)CC1c1ccccc1 (stereo not shown) [13a, 2-(2-(4-((4-(1-Acetyl-5-phenyl-4,5-dihydro-1H-pyrazol-3-yl)phenoxy)methyl)-1H-1,2,3-triazol-1-yl)ethyl)-1H-benzo[de]isoquinoline-1,3(2H)-dione] | – | –
> 100 µM | > 100 µM | – | – | COc1ccc(C2CC(c3ccc(OCc4cn(CCN5C(=O)c6cccc7cccc(c67)C5=O)nn4)cc3)=NN2C(C)=O)cc1 (stereo not shown) [13b, 2-(2-(4-((4-(1-Acetyl-5-(4-methoxyphenyl)-4,5-dihydro-1H-pyrazol-3-yl)phenoxy)methyl)-1H-1,2,3-triazol-1-yl)ethyl)-1H-benzo[de]isoquinoline-1,3(2H)-dione] | – | –
> 100 µM | > 100 µM | – | – | COc1ccc(OC)c(C2CC(c3ccc(OCc4cn(CCN5C(=O)c6cccc7cccc(c67)C5=O)nn4)cc3)=NN2C(C)=O)c1 (stereo not shown) [13c, 2-(2-(4-((4-(1-Acetyl-5-(2,5-dimethoxyphenyl)-4,5-dihydro-1H-pyrazol-3-yl)phenoxy)methyl)-1H-1,2,3-triazol-1-yl)ethyl)-1H-benzo[de]isoquinoline-1,3(2H)-dione] | – | –
> 100 µM | > 100 µM | – | – | CC(=O)N1N=C(c2ccc(OCc3cn(CCN4C(=O)c5cccc6cccc(c56)C4=O)nn3)cc2)CC1c1ccc([N+](=O)[O-])cc1 (stereo not shown) [13d, 2-(2-(4-((4-(1-Acetyl-5-(4-nitrophenyl)-4,5-dihydro-1H-pyrazol-3-yl)phenoxy)methyl)-1H-1,2,3-triazol-1-yl)ethyl)-1H-benzo[de]isoquinoline-1,3(2H)-dione] | – | –
> 100 µM | > 100 µM | – | – | CC(=O)N1N=C(c2ccc(OCc3cn(CCCN4C(=O)c5cccc6cccc(c56)C4=O)nn3)cc2)CC1c1ccccc1 (stereo not shown) [13e, 2-(3-(4-((4-(1-Acetyl-5-phenyl-4,5-dihydro-1H-pyrazol-3-yl)phenoxy)methyl)-1H-1,2,3-triazol-1-yl)propyl)-1H-benzo[de]isoquinoline-1,3(2H)-dione] | – | –
98.1 µM | > 100 µM | – | – | COc1ccc(C2CC(c3ccc(OCc4cn(CCCN5C(=O)c6cccc7cccc(c67)C5=O)nn4)cc3)=NN2C(C)=O)cc1 (stereo not shown) [13f, 2-(3-(4-((4-(1-Acetyl-5-(4-methoxyphenyl)-4,5-dihydro-1H-pyrazol-3-yl)phenoxy)methyl)-1H-1,2,3-triazol-1-yl)propyl)-1H-benzo[de]isoquinoline-1,3(2H)-dione] | > 100 µM | moderate cytotoxicity
62.2 µM | > 100 µM | – | – | COc1ccc(OC)c(C2CC(c3ccc(OCc4cn(CCCN5C(=O)c6cccc7cccc(c67)C5=O)nn4)cc3)=NN2C(C)=O)c1 (stereo not shown) [13g, 2-(3-(4-((4-(1-Acetyl-5-(2,5-dimethoxyphenyl)-4,5-dihydro-1H-pyrazol-3-yl)phenoxy)methyl)-1H-1,2,3-triazol-1-yl)propyl)-1H-benzo[de]isoquinoline-1,3(2H)-dione] | > 100 µM | moderate cytotoxicity
> 100 µM | > 100 µM | – | – | CC(=O)N1N=C(c2ccc(OCc3cn(CCCN4C(=O)c5cccc6cccc(c56)C4=O)nn3)cc2)CC1c1ccc([N+](=O)[O-])cc1 (stereo not shown) [13h, 2-(3-(4-((4-(1-Acetyl-5-(4-nitrophenyl)-4,5-dihydro-1H-pyrazol-3-yl)phenoxy)methyl)-1H-1,2,3-triazol-1-yl)propyl)-1H-benzo[de]isoquinoline-1,3(2H)-dione] | – | –
– | – | > 100 µM | > 100 µM | O=C(/C=C/[c-]1cccc1)c1ccc(OCc2cn(CCN3C(=O)c4cccc5cccc(c45)C3=O)nn2)cc1.[Fe+2].c1cc[cH-]c1 [14a, (E)-2-(2-(4-((4-(3-Ferrocenyl-acryloyl)phenoxy)methyl)-1H-1,2,3-triazol-1-yl)ethyl)-1H-benzo[de]isoquinoline-1,3(2H)-dione] | – | –
– | – | > 100 µM | > 100 µM | CC(CN1C(=O)c2cccc3cccc(c23)C1=O)n1cc(COc2ccc(C(=O)/C=C/[c-]3cccc3)cc2)nn1.[Fe+2].c1cc[cH-]c1 (stereo not shown) [14b, (E)-2-(2-(4-((4-(3-Ferrocenyl-acryloyl)phenoxy)methyl)-1H-1,2,3-triazol-1-yl)propyl)-1H-benzo[de]isoquinoline-1,3(2H)-dione] | – | –
– | – | > 100 µM | > 100 µM | CC(=O)N1N=C(c2ccc(OCc3cn(CCN4C(=O)c5cccc6cccc(c56)C4=O)nn3)cc2)CC1[c-]1cccc1.[Fe+2].c1cc[cH-]c1 (stereo not shown) [15a, 2-(2-(4-((4-(1-Acetyl-5-ferrocenyl-4,5-dihydro-1H-pyrazol-3-yl)phenoxy)methyl)-1H-1,2,3-triazol-1-yl)ethyl)-1H-benzo[de]isoquinoline-1,3(2H)-dione] | – | –
– | – | > 100 µM | > 100 µM | CC(=O)N1N=C(c2ccc(OCc3cn(C(C)CN4C(=O)c5cccc6cccc(c56)C4=O)nn3)cc2)CC1[c-]1cccc1.[Fe+2].c1cc[cH-]c1 (stereo not shown) [15b, 2-(2-(4-((4-(1-Acetyl-5-ferrocenyl-4,5-dihydro-1H-pyrazol-3-yl)phenoxy)methyl)-1H-1,2,3-triazol-1-yl)propyl)-1H-benzo[de]isoquinoline-1,3(2H)-dione] | – | –

The remaining lines, values behind:

Compound | IC50 (MCF-7 cells; Homo sapiens, MCF7, 24 h) | IC50 (MDA-MB-231 cells; Homo sapiens, MDA-MB-231, 24 h) | IC50 (MCF-7 cells; [1]) | IC50 (MDA-MB-231 cells; [1]) | IC50 (HEK-293 cells) | IC50 against MCF-7 cells (MCF-7 cells; [1])
COc1ccc(/C=C/C(=O)c2ccc(OCc3cn(CCN4C(=O)c5cccc6cccc(c56)C4=O)nn3)cc2)cc1 [12b, (E)-2-(2-(4-((4-(3-(4-Methoxyphenyl)acryloyl)phenoxy)methyl)-1H-1,2,3-triazol-1-yl)ethyl)-1H-benzo[de]isoquinoline-1,3(2H)-dione] | > 100 µM | > 100 µM | – | – | – | –
COc1ccc(OC)c(/C=C/C(=O)c2ccc(OCc3cn(CCN4C(=O)c5cccc6cccc(c56)C4=O)nn3)cc2)c1 [12c, (E)-2-(2-(4-((4-(3-(2,5-Dimethoxyphenyl)acryloyl)phenoxy)methyl)-1H-1,2,3-triazol-1-yl)ethyl)-1H-benzo[de]isoquinoline-1,3(2H)-dione] | > 100 µM | > 100 µM | – | – | – | –
O=C(/C=C/c1ccc([N+](=O)[O-])cc1)c1ccc(OCc2cn(CCN3C(=O)c4cccc5cccc(c45)C3=O)nn2)cc1 [12d, (E)-2-(2-(4-((4-(3-(4-Nitrophenyl)acryloyl)phenoxy)methyl)-1H-1,2,3-triazol-1-yl)ethyl)-1H-benzo[de]isoquinoline-1,3(2H)-dione] | > 100 µM | > 100 µM | – | – | – | –
O=C(C=Cc1ccccc1)c1ccc(OCc2cn(CCCN3C(=O)c4cccc5cccc(c45)C3=O)nn2)cc1 [12e, 2-(3-(4-((4-Cinnamoylphenoxy)methyl)-1H-1,2,3-triazol-1-yl)propyl)-1H-benzo[de]isoquinoline-1,3(2H)-dione] | > 100 µM | > 100 µM | – | – | – | –
COc1ccc(/C=C/C(=O)c2ccc(OCc3cn(CCCN4C(=O)c5cccc6cccc(c56)C4=O)nn3)cc2)cc1 [12f, (E)-2-(3-(4-((4-(3-(4-Methoxyphenyl)acryloyl)phenoxy)methyl)-1H-1,2,3-triazol-1-yl)propyl)-1H-benzo[de]isoquinoline-1,3(2H)-dione] | > 100 µM | > 100 µM | – | – | – | –
COc1ccc(OC)c(/C=C/C(=O)c2ccc(OCc3cn(CCCN4C(=O)c5cccc6cccc(c56)C4=O)nn3)cc2)c1 [12g, (E)-2-(3-(4-((4-(3-(2,5-Dimethoxyphenyl)acryloyl)phenoxy)methyl)-1H-1,2,3-triazol-1-yl)propyl)-1H-benzo[de]isoquinoline-1,3(2H)-dione] | > 100 µM | > 100 µM | – | – | – | –
O=C(/C=C/c1ccc([N+](=O)[O-])cc1)c1ccc(OCc2cn(CCCN3C(=O)c4cccc5cccc(c45)C3=O)nn2)cc1 [12h, (E)-2-(3-(4-((4-(3-(4-nitrophenyl)acryloyl)phenoxy)methyl)-1H-1,2,3-triazol-1-yl)propyl)-1H-benzo[de]isoquinoline-1,3(2H)-dione] | > 100 µM | > 100 µM | – | – | – | –
CC1=CC(=O)c2c(O)cccc2C1=O [Plumbagin, reference compound] | 3.5 µM | – | – | – | – | –
